Hits are enriched below; roughly 1.4% of the tested compounds scored in any of these assays.
NR2E3 ag-1: activates human photoreceptor nuclear receptor NR2E3; Q9Y5X4; inhibition of corepressor binding, % at 4.78 µM; GST-NR2E3/biotin-RetCOR TR-FRET, 1536-well; AID 2300; actives 0.12% (n = 320,000);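 active means percent inhibition above the cutoff of mean plus 3 SD of all tested compounds, set per screening campaign, cut at about 20% in these data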
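Material: NR2E3–RetCOR corepressor complex / Incubation: Compound–protein incubation for 5 h at 4 °C / Dosing: compound at 4.8 µM, single dose / Detection: time-resolved FRET / Benchmarks: high control biotin, low control 0.6% DMSO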
Rev-erbA mod: modulators of human Rev-erb alpha DNA binding. Rev-erbα–FITC-DNA binding, fluorescence polarization, 90 min. actives 0.79% (n = 370,000). activity, % at 10 µM;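 active means activity above about 14%, limit read from the data; passing the limit was not always enough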
Target sequence (P20393 whole entry, looked up): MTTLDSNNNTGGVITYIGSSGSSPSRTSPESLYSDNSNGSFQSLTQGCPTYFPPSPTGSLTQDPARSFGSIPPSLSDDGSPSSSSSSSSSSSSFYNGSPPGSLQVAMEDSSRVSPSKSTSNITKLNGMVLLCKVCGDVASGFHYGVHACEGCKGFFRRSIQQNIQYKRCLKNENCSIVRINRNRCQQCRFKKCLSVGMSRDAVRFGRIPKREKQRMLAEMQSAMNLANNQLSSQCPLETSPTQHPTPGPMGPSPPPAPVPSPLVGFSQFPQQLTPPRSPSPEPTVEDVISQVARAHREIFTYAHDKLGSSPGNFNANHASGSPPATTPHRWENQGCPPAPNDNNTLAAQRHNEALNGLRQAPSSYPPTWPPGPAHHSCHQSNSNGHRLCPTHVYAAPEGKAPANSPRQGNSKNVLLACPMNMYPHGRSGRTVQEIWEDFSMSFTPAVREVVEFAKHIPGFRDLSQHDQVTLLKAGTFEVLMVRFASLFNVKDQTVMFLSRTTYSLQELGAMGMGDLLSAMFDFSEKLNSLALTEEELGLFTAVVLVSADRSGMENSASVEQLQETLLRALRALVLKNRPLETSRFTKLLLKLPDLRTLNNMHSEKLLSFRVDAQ
NR2E3 ag-2: human photoreceptor-specific nuclear receptor agonism; Q9Y5X4; CHO-S Gal4-NCOR/VP16-NR2E3 two-hybrid, luciferase; inhibition of corepressor binding, % at 3.98 µM; actives 0.35% (n = 360,000);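 active means inhibition above the mean of all tested compounds plus 3 SD, cut at about 70% in these data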;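 further: higher means lower luciferase signal from less NR2E3 corepressor binding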
PG9 binder: small molecules binding HIV-1 gp120 antibody PG9 | TR-FRET gp120-PG9 antibody binding | inhibition, % at 6.7 µM | actives 0.43% (n = 360,000); in the data active means inhibition above about 8.5%
NR2E3 ag confirm: NR2E3 agonism confirmed in two-hybrid assay; shares compounds with NR2E3 ag-2; CHO-S mammalian two-hybrid NR2E3-NCOR, luciferase luminescence; inhibition, % at 3.98 µM; actives 51% (n = 2,300);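 active means average inhibition above a cutoff equal to the mean inhibition of all tested compounds plus one SD, cut at about 70% in these data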
VP16 counter: reduces GAL4-VP16 reporter signal in NR2E3 counterscreen | inhibition, % at 3.98 µM | CHO-S GAL4-VP16 luciferase reporter, luminescence | AID 624379 | actives 29% (n = 2,300) | shares compounds with NR2E3 ag-2;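 active means mean inhibition above a cutoff equal to the average over all tested compounds plus one standard deviation, cut at about 70% in these data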;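 further: luciferase from a UAS reporter driven by GAL4-VP16 transactivation; higher means less reporter light so more repression of VP16 activity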
Hits are given with their value; - = inactive; . = no result given.

SMILES | NR2E3 ag-1 | Rev-erbA mod | NR2E3 ag-2 | PG9 binder | NR2E3 ag confirm | VP16 counter
C=CC(=O)N1C/C(=C/c2ccc(F)cc2)C(=O)/C(=C\c2ccc(F)cc2)C1 | . | - | - | - | - | -
CN(CC#Cc1ccccc1)C(N)=NC(=O)/C=C/c1ccccc1 | . | - | . | . | . | .
C[C@H](CCC(=O)O)[C@H]1CCC2C3C(CC[C@@]21C)[C@@]1(C)CC[C@@H](O)C[C@H]1C[C@H]3O (stereo partly drawn) | . | - | . | . | . | .
CCOC(=O)Cn1c(=O)c(-c2cc(Br)ccc2N)nc2ccccc21 | - | - | 75.6 | - | 80.1 | -
COc1ccc(NC(=O)C2Cc3c(-c4ccccc4)ccnc3O2)cc1OC (stereo not drawn) | . | . | 78 | . | 80 | 71
CCOc1ccc(-c2nc(CSCC(=O)N3CCN(c4cccc(OC)c4)CC3)c(C)o2)cc1 | - | - | - | - | 78.2 | -
COc1ccc(OC)c(NC(=O)CSc2nnnn2-c2ccc3c(c2)OCO3)c1 | - | - | 101 | - | 100 | -
CC[C@@H]1OC(=O)C[C@@H](O)[C@H](C)[C@@H](O[C@@H]2O[C@H](C)[C@@H](O)[C@H](N(C)C)[C@H]2O)[C@@H](CCN2C[C@H](C)C[C@H](C)C2)C[C@@H](C)C(=O)/C=C/C(C)=C\[C@@H]1CO[C@@H]1O[C@H](C)[C@@H](O)[C@@H](OC)[C@H]1OC | . | - | . | . | . | .
COCCn1c(C)cc(C(=O)COC(=O)c2cccc(O)c2)c1C | - | - | - | - | - | -
Nc1ccc(S(=O)(=O)NNC(=O)C(=O)NNc2ccccc2)cc1 | - | - | - | - | - | -
COc1ccc2c(Cl)c(C(=O)NN)sc2c1 | - | - | - | - | . | .
Cc1cc(N2CCN(C(=O)c3cccs3)CC2)c(F)cc1[N+](=O)[O-] | - | - | 79.0 | - | 82.3 | -
C[C@H]1COc2cc(Br)ccc2S(=O)(=O)N1Cc1cn(CCC2OCCCO2)nn1 | . | - | . | . | . | .
Cc1ccc2nc(SCC(=O)N3N=C(c4cccs4)CC3c3ccc(F)cc3)nc(=O)n2c1 (stereo not drawn) | . | - | - | - | . | .
NC(=S)NN=Cc1nccc2ccccc12 | . | - | 74.9 | - | - | -
CCOC(=O)c1sc(=NC(=O)c2cccc(C)c2)n(C)c1C | - | - | - | - | . | .
Cc1ccc(SCCNC(=S)Nc2cc(C)cc(C)c2)cc1 | - | - | - | - | - | -
COc1cc2oc(=O)cc(CN3CCOCC3)c2cc1Cl | . | - | - | - | . | .
Cc1cc2sc3ccc(C#CC4(O)CCCCC4)cc3c(=O)c2cc1C | - | - | - | - | 86 | -
Nc1nc2ccccc2cc1C(=O)NCc1ccc(-c2ccccc2)cc1 | . | - | . | - | . | .
COc1ccc(CN2C3=N[C@H](c4ccccc4)CC(=O)N3/C(=C\c3ccccc3)C2c2ccco2)c(OC)c1 (stereo partly drawn) | . | - | . | . | . | .
CCOC(=O)c1sc2nc(C)c3c(c2c1N)CC(C)(C)OC3 | - | - | - | - | . | .
Cc1cnc(C=NNC(N)=S)c2cccc(N)c12 | . | - | - | - | . | .
Cc1ccc(NC(=O)N2CCc3ccccc32)cc1 | - | - | - | - | . | .
CC(=O)Nc1ccc(S(=O)(=O)c2ccc(NC(C)=O)cc2)cc1 | . | - | . | . | . | .
SMILES | NR2E3 ag-1 | Rev-erbA mod | NR2E3 ag-2 | PG9 binder | NR2E3 ag confirm | VP16 counter
Cc1ccccc1C(=O)n1ccc2ccc(-c3ccc4ccn(Cc5ccccc5)c4c3)cc21 | . | - | . | . | . | .
COc1ccc(Cl)cc1NC(=S)NNC(=O)C1(C)CC1(Cl)Cl (stereo not drawn) | - | - | - | - | - | -
O=C(NCC1CCCO1)C1CC(c2ccc(Cl)c(Cl)c2)=NO1 (stereo not drawn) | - | - | - | - | - | -
Cc1ccc(-c2n[nH]c(=S)n2-c2ccccc2)cc1 | - | - | - | - | . | .
CC(=O)N1c2ccc(S(=O)(=O)N3CCC(C(=O)N4CCN(c5cc(Cl)ccc5C)CC4)CC3)cc2CC1C (stereo not drawn) | - | - | 87 | - | 90 | 78
CSc1nc(-c2ccccc2)cc(C)c1C#N | - | - | - | - | . | .
Cc1cc(NS(=O)(=O)c2ccc(NC(=O)CSc3nnc(SCc4ccc(Cl)cc4)s3)cc2)nc(C)n1 | . | - | . | . | . | .
COc1cccc(CN(C)C(=O)c2cc(COc3ccc4ncccc4c3)on2)c1 | - | - | 79 | - | 97 | 88

High-throughput results (PubChem BioAssay)
